From ChEMBL document CHEMBL1799968, “Dimethyl-diphenyl-propanamide derivatives as nonsteroidal dissociated glucocorticoid receptor agonists” (J Med Chem, 2010)

Columns and labels:
Glucocorticoid receptor [1] = target: T1, Glucocorticoid receptor (Homo sapiens, UniProt P04150); assay: Transrepression activity of glucocorticoid receptor in human A549 cells assessed as inhibition of IL1beta-stimulated NFkappaB-dependent E-selectin transcription by luciferase reporter gene assay; format: cell-based
T1 sequence (P04150 whole entry): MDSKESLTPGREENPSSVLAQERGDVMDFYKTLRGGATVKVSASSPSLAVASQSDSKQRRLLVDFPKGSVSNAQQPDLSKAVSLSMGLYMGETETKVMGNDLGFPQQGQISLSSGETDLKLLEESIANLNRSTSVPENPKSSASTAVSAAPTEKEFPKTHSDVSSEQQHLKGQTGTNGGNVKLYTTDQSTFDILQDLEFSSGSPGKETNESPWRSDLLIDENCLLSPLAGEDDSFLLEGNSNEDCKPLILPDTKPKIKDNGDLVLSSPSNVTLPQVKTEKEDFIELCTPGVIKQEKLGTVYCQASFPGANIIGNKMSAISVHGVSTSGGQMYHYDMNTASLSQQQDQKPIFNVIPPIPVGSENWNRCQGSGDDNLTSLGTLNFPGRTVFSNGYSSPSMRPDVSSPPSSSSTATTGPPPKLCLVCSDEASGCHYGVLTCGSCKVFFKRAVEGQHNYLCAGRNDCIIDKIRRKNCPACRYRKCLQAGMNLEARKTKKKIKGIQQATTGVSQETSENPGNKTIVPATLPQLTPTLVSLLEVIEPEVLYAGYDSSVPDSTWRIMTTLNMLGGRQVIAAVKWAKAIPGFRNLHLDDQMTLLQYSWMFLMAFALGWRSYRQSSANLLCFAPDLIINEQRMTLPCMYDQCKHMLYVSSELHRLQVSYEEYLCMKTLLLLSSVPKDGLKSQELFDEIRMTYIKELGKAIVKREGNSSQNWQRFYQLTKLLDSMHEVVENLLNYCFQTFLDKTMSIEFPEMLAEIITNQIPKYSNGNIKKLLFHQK

[2] = Selectivity ratio of Ki of GRapha to Ki of estrogen receptor alpha
[3] = target: T2, Mineralocorticoid receptor (Homo sapiens, UniProt P08235); assay: Agonist activity at mineralocorticoid receptor in human A549 cells; format: functional, cell-based
T2 sequence (P08235 whole entry): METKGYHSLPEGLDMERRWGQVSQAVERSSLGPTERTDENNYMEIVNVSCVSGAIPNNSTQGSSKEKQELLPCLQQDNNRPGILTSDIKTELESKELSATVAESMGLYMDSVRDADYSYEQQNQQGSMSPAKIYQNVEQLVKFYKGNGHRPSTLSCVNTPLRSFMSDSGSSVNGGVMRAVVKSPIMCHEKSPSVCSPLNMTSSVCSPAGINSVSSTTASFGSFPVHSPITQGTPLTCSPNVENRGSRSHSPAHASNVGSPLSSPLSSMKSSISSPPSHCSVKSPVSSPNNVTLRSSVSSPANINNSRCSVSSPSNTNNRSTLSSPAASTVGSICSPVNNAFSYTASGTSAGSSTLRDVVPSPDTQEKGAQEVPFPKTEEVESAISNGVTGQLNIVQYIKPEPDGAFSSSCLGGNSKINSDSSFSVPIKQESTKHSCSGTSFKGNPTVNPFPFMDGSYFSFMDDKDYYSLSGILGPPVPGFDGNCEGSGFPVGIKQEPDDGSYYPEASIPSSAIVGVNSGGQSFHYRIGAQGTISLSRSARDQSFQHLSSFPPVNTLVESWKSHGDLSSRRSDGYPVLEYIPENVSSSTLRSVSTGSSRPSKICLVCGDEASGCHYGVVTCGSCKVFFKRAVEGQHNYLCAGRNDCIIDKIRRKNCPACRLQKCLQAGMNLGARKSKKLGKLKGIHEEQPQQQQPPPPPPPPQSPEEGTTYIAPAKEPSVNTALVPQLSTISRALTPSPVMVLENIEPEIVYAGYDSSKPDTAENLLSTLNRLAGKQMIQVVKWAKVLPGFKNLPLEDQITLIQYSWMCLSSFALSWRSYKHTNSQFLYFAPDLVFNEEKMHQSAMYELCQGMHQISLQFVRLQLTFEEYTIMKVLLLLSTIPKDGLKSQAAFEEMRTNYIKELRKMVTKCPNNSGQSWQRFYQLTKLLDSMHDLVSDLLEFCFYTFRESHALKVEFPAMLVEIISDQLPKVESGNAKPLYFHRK

Glucocorticoid receptor [4] = target: T1, Glucocorticoid receptor; assay: Displacement of GS-red from GRapha by fluorescence polarization assay
Glucocorticoid receptor [5] = target: T1, Glucocorticoid receptor; assay: Transactivation activity of glucocorticoid receptor ligand binding domain expressed in human NP-1 Hela cells co-expressing GAL4 DNA binding domain by luciferase reporter gene assay; format: cell-based
Androgen receptor = target: T3, Androgen receptor (Homo sapiens, UniProt P10275); assay: Binding affinity to androgen receptor by fluorescence polarization assay
T3 sequence (P10275 whole entry): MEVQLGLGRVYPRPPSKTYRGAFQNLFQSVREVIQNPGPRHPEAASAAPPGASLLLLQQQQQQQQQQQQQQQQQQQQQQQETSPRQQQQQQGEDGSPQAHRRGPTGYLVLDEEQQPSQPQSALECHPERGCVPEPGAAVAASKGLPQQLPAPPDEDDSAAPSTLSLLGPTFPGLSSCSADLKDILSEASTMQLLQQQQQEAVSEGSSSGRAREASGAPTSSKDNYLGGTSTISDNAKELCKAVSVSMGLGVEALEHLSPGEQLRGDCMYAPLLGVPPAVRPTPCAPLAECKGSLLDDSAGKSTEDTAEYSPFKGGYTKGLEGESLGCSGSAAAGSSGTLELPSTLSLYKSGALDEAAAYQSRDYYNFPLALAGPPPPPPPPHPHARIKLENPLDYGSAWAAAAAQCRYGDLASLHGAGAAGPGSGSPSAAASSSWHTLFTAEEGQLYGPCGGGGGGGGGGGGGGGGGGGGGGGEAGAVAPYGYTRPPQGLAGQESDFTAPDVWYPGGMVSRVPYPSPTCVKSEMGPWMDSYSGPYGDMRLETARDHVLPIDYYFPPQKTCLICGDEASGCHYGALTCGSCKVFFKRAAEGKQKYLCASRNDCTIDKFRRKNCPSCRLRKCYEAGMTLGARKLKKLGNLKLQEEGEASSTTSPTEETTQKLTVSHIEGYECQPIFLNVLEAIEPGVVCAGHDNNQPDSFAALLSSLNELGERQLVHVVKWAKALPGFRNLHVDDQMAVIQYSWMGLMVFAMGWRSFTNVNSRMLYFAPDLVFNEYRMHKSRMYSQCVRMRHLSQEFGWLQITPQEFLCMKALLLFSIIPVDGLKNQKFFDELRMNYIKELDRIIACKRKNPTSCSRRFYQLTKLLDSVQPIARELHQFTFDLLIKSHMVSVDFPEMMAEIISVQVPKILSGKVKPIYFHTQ
Procedure, shortened: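 Fluorescence polarization competition of test compound against a fluorescently labelled ligand for binding to full-length receptor or its ligand-binding domain.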

[6] = Selectivity ratio of Ki of GRapha to Ki of androgen receptor
[7] = target: T4, Glucocorticoid receptor (Homo sapiens) (UniProt P04150); assay: Transactivation activity of glucocorticoid receptor ligand binding domain expressed in human NP-1 Hela cells co-expressing GAL4 DNA binding domain by luciferase reporter gene assay relative to Dexamethasone; format: cell-based
T4 sequence (whole entry): T1 sequence (P04150 whole entry)
Procedure, shortened: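 HeLa NP-1 cells stably carrying a GAL4 DBD–human GR LBD chimera with a GAL4 luciferase reporter. Agonist activity was read as increased luciferase activity.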

CC(C)(C(=O)Nc1nccs1)[C@@H](c1ccccc1)c1ccc(O)c(Br)c1 showed an EC50 (Glucocorticoid receptor [1]) of 8.6 nM, a Ratio Ki [2] greater than 6800 and an EC50 [3] greater than 5000 nM. It also gave a Ki (Glucocorticoid receptor [4]) of 0.4 nM, an EC50 (Glucocorticoid receptor [5]) of 115 nM and a Ki (Androgen receptor) of 370 nM. The Ratio Ki [6] was greater than 870 and the Efficacy [7] was 48%.
Compound CC(C)(C(=O)Nc1nncs1)[C@H]1c2ccccc2Oc2cc(O)ccc21 has an EC50 (Glucocorticoid receptor [1]) of 3.5 nM, a Ratio Ki [2] greater than 6800 and an EC50 [3] greater than 5000 nM. For the same compound, the Ki (Glucocorticoid receptor [4]) was 0.8 nM, the EC50 (Glucocorticoid receptor [5]) was 85.7 nM and the Ki (Androgen receptor) was 696 nM. The Ratio Ki [6] was greater than 870 and the Efficacy [7] was 46%.
CC(C)(C(=O)Nc1nccs1)[C@@H](c1ccccc1)c1ccc(O)cc1 gave an EC50 (Glucocorticoid receptor [1]) of 29.5 nM, a Ratio Ki [2] greater than 6800 and an EC50 [3] greater than 5000 nM. For the same compound, the Ki (Glucocorticoid receptor [4]) was 1.2 nM, the EC50 (Glucocorticoid receptor [5]) was 372 nM and the Ki (Androgen receptor) was 1060 nM. It also gave a Ratio Ki [6] greater than 870 and an Efficacy [7] of 21%.
In the case of CC(C)(C(=O)Nc1nccs1)[C@H]1c2ccccc2Oc2cc(O)ccc21, the EC50 (Glucocorticoid receptor [1]) is reported as 9.3 nM, the Ratio Ki [2] is reported as greater than 6800 and the EC50 [3] is reported as greater than 5000 nM. The Ki (Glucocorticoid receptor [4]) was 0.3 nM, the EC50 (Glucocorticoid receptor [5]) was 60.1 nM and the Ki (Androgen receptor) was 2340 nM. The Ratio Ki [6] was greater than 870 and the Efficacy [7] was 30%.
CC(C)(C(=O)Nc1nccs1)[C@@H](c1ccccc1)c1ccc(O)c(F)c1 gave an EC50 (Glucocorticoid receptor [1]) of 8.6 nM, a Ratio Ki [2] greater than 6800 and an EC50 [3] greater than 5000 nM. For the same compound, the Ki (Glucocorticoid receptor [4]) was 0.7 nM, the EC50 (Glucocorticoid receptor [5]) was 119 nM and the Ki (Androgen receptor) was 1030 nM. The Ratio Ki [6] was greater than 870 and the Efficacy [7] was 61%.
